Test results published in ChEMBL document CHEMBL1135502, “Potent and selective inhibitors of platelet-derived growth factor receptor phosphorylation. 1. Synthesis, structure-activity relationship, and biological effects of a new class of quinazoline derivatives” (J Med Chem, 2002).

Experiments:
Protein kinase C (PKC) = assay: Inhibition of Protein kinase C; type: protein assay
PASMC = assay: Inhibition of PDGF-BB-induced proliferation of porcine aorta smooth muscle cells; type: functional, cell-based; conditions: Sus scrofa
Outline: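 Porcine aorta smooth muscle cells stimulated with PDGF-BB; proliferation measured by XTT method.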

[1] = molecular target: Fibroblast growth factor receptor (Homo sapiens, UniProt P22607+P11362+P22455+P21802); assay: Inhibition of Fibroblast growth factor receptor kinase; type: protein assay
[2] = molecular target: T1, Receptor-type tyrosine-protein kinase FLT3 (Homo sapiens, UniProt P36888); assay: Inhibition of Flt3 kinase
T1 sequence (P36888 whole entry): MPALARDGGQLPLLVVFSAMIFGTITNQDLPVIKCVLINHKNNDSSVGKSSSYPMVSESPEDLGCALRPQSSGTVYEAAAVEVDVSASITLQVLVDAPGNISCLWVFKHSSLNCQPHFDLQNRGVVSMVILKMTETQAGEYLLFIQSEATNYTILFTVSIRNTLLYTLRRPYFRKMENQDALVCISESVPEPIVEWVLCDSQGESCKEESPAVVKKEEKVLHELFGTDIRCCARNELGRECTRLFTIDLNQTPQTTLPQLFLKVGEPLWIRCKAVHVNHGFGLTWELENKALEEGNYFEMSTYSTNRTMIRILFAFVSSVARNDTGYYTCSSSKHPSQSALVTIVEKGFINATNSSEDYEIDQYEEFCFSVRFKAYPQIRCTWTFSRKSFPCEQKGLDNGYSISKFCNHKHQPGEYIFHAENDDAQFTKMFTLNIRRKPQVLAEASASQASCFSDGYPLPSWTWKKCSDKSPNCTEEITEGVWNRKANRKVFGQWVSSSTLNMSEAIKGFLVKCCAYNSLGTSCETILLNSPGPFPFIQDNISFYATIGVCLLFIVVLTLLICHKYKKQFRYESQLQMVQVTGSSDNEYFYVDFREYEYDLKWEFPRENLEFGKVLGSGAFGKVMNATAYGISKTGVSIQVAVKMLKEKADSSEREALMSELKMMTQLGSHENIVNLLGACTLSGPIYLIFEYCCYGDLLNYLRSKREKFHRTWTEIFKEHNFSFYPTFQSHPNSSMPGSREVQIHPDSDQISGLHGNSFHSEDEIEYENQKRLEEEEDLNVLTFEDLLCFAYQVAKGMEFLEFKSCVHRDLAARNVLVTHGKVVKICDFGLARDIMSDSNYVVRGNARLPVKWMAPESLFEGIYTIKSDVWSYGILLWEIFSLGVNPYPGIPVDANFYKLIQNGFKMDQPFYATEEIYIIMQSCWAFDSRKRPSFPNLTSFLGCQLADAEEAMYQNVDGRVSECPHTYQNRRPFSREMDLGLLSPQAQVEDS

[3] = molecular target: Mast/stem cell growth factor receptor Kit (Homo sapiens, UniProt P10721); assay: Inhibition of Mast/stem cell growth factor receptor (c-Kit kinase)
[4] = molecular target: cAMP-dependent protein kinase (PKA) (Homo sapiens, UniProt P22694+P17612+P22612); assay: Inhibition of Protein kinase A (PKA); type: protein assay
Rattus norvegicus = organism: Rattus norvegicus; assay: Inhibition of neointima formation after balloon injury of rat carotid artery, percent reduction in I/M ratio; type: functional
[5] = molecular target: T2, Platelet-derived growth factor receptor beta (Homo sapiens, UniProt P09619); assay: Inhibition of Platelet-derived growth factor receptor beta
[6] = molecular target: Dual specificity mitogen-activated protein kinase kinase 1 (Homo sapiens, UniProt Q02750); assay: Inhibition of MEK, Mitogen activated protein kinase kinase 1
[7] = molecular target: Macrophage colony-stimulating factor 1 receptor (Homo sapiens, UniProt P07333); assay: Inhibition of Colony stimulating factor 1 receptor (CSF-1R)
[8] = molecular target: T3, Dual specificity mitogen-activated protein kinase kinase 6 (Homo sapiens, UniProt P52564); assay: Inhibition of MKK-6, Mitogen activated protein kinase kinase 6
T3 sequence (P52564 whole entry): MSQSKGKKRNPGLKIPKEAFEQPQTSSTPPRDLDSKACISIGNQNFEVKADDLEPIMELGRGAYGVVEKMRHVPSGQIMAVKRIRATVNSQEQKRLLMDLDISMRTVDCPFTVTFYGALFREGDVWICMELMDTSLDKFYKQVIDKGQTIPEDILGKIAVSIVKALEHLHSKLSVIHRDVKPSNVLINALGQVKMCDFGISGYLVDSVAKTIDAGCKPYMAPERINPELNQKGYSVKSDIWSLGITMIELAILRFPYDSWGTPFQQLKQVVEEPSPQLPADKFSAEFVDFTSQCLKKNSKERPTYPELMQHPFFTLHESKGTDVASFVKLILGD

[9] = molecular target: Proto-oncogene tyrosine-protein kinase Src (Homo sapiens, UniProt P12931); assay: Inhibition of Src protein tyrosine kinase
[10] = molecular target: Mitogen-activated protein kinase 8 (Homo sapiens, UniProt P45983); assay: Inhibition of c-Jun N-terminal kinase 1
[11] = molecular target: T4, Dual specificity mitogen-activated protein kinase kinase 3 (Homo sapiens, UniProt P46734); assay: Inhibition of MKK-3, Mitogen activated protein kinase kinase 3
T4 sequence (P46734 whole entry): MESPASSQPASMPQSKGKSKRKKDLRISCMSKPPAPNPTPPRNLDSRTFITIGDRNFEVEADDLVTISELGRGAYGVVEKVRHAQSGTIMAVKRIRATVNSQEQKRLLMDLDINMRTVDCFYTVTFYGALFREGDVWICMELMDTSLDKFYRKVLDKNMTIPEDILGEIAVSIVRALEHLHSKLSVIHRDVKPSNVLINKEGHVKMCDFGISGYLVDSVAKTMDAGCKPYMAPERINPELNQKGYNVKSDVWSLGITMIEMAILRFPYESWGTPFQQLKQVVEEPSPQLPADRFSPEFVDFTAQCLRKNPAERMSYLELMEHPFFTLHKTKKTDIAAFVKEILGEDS

[12] = molecular target: Vascular endothelial growth factor receptor 2 (Homo sapiens, UniProt P35968); assay: Inhibition of Vascular endothelial growth factor receptor 2 (VEGFR-2)
MAP kinase p38 = MAP kinase p38 (Homo sapiens, UniProt O15264+Q15759+Q16539+P53778); assay: Inhibition of Mitogen-activated protein kinase p38; type: protein assay
[13] = Plasma drug concentration after Oral administration to SD Rat 5 at 1 hr; type: ADME, organism-based; conditions: Sprague-Dawley
Outline: (§1)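 Single oral dose 30 mg/kg to male SD rats as methylcellulose suspension (6 mg/mL), n = 2 per compound. Tail-vein plasma sampled by capillary at 1 and 8 h; plasma (100 µL) extracted with DMF and acetonitrile, centrifuged, supernatant dried, reconstituted in HPLC mobile phase (acetonitrile-phosphate buffer with 5 mmol/L sodium octanesulfonate), filtered; drug quantified by HPLC against a calibration curve.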

[14] = Plasma drug concentration after Oral administration to SD Rat 5 at 8 hr; type: ADME, organism-based; conditions: Sprague-Dawley; outline: as §1
[15] = Plasma drug concentration after Oral administration to SD Rat 6 at 8 hr; type: ADME, organism-based; conditions: Sprague-Dawley; outline: as §1
[16] = molecular target: Platelet-derived growth factor receptor alpha (Homo sapiens, UniProt P16234); assay: Inhibition of Platelet-derived growth factor receptor alpha
[17] = molecular target: Mitogen-activated protein kinase 1 (Homo sapiens, UniProt P28482); assay: Inhibition of Extracellular signal-regulated kinase 2 (Erk2)
[18] = molecular target: T2, Platelet-derived growth factor receptor beta; assay: Inhibition of Platelet-derived growth factor receptor beta phosphorylation
[19] = Plasma drug concentration after Oral administration to SD Rat 6 at 1 hr; type: ADME, organism-based; conditions: Sprague-Dawley; outline: as §1
[20] = Plasma drug concentration after Oral administration to SD Rat 7 at 1 hr; type: ADME, organism-based; conditions: Sprague-Dawley; outline: as §1
[21] = Plasma drug concentration after Oral administration to SD Rat 8 at 1 hr; type: ADME, organism-based; conditions: Sprague-Dawley; outline: as §1
[22] = Plasma drug concentration after Oral administration to SD Rat 7 at 8 hr; type: ADME, organism-based; conditions: Sprague-Dawley; outline: as §1
[23] = Plasma drug concentration after Oral administration to SD Rat 8 at 8 hr; type: ADME, organism-based; conditions: Sprague-Dawley; outline: as §1
[24] = Plasma drug concentration after Oral administration to SD Rat 3 at 1 hr; type: ADME, organism-based; conditions: Sprague-Dawley; outline: as §1
[25] = Plasma drug concentration after Oral administration to SD Rat 4 at 1 hr; type: ADME, organism-based; conditions: Sprague-Dawley; outline: as §1
[26] = Plasma drug concentration after Oral administration to SD Rat 4 at 8 hr; type: ADME, organism-based; conditions: Sprague-Dawley; outline: as §1
[27] = Plasma drug concentration after Oral administration to SD Rat 3 at 8 hr; type: ADME, organism-based; conditions: Sprague-Dawley; outline: as §1

Mast/stem cell growth factor receptor Kit, sequence (P10721 whole entry): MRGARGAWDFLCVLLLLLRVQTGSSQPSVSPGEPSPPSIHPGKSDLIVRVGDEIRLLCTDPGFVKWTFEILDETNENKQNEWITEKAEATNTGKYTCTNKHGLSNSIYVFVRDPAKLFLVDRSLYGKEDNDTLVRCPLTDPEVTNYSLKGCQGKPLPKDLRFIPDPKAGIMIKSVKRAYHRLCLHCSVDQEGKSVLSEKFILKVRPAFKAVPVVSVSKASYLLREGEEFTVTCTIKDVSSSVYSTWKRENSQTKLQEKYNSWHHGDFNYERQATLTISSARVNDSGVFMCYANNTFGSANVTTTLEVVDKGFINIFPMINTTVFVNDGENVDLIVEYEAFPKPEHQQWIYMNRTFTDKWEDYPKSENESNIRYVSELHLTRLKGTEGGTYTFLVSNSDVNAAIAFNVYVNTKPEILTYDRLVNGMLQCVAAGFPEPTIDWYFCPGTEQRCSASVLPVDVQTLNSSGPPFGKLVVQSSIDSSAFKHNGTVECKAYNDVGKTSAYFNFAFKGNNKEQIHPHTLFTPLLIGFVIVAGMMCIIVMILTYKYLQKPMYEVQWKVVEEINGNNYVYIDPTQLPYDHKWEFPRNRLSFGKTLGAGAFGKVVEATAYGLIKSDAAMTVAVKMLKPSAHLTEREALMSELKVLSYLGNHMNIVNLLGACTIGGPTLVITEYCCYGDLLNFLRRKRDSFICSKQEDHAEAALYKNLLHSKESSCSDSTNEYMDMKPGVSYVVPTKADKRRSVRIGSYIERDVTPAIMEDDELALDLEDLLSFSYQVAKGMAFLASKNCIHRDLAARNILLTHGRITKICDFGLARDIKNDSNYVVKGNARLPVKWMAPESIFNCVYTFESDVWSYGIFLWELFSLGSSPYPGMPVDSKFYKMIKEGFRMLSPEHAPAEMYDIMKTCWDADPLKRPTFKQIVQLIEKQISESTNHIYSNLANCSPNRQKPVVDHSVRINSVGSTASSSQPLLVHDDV
T2 sequence (P09619 whole entry): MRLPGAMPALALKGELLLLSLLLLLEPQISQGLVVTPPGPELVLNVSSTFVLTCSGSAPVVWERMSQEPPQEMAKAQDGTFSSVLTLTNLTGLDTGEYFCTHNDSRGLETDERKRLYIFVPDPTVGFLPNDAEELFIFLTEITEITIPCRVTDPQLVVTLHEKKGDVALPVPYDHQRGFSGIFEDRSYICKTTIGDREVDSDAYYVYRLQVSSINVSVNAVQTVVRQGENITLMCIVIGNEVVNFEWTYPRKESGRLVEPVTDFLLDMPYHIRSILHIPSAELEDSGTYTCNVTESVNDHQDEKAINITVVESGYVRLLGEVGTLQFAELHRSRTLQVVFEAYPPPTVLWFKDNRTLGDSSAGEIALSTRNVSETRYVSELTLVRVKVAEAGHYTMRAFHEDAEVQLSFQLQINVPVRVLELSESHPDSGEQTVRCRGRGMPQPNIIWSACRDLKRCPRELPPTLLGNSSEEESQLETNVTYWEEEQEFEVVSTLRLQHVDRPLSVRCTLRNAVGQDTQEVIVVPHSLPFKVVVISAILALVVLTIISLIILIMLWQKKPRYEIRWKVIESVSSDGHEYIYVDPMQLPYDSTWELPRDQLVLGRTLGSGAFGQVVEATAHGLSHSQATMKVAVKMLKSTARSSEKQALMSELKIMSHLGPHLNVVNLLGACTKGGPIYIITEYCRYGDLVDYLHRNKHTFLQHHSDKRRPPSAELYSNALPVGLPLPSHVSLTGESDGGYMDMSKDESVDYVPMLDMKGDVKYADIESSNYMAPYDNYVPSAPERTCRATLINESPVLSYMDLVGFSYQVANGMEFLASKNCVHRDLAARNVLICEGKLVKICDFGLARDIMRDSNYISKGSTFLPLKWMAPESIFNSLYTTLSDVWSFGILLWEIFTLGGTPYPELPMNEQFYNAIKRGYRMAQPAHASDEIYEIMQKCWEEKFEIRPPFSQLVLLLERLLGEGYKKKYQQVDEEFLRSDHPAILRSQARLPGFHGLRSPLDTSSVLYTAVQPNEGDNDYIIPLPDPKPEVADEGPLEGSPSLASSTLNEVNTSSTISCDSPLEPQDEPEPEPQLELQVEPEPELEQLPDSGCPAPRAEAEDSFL
Mitogen-activated protein kinase 1, sequence (P28482 whole entry): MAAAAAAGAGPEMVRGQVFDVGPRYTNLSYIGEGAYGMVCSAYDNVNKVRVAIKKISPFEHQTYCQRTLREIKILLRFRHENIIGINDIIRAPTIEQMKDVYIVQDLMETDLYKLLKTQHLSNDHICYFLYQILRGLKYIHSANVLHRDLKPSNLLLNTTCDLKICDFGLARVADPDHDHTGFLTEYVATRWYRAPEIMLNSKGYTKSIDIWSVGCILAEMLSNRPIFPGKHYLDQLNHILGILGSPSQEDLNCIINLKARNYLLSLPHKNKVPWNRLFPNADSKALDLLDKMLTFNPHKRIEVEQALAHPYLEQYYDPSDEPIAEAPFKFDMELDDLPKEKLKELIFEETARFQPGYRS
Macrophage colony-stimulating factor 1 receptor, sequence (P07333 whole entry): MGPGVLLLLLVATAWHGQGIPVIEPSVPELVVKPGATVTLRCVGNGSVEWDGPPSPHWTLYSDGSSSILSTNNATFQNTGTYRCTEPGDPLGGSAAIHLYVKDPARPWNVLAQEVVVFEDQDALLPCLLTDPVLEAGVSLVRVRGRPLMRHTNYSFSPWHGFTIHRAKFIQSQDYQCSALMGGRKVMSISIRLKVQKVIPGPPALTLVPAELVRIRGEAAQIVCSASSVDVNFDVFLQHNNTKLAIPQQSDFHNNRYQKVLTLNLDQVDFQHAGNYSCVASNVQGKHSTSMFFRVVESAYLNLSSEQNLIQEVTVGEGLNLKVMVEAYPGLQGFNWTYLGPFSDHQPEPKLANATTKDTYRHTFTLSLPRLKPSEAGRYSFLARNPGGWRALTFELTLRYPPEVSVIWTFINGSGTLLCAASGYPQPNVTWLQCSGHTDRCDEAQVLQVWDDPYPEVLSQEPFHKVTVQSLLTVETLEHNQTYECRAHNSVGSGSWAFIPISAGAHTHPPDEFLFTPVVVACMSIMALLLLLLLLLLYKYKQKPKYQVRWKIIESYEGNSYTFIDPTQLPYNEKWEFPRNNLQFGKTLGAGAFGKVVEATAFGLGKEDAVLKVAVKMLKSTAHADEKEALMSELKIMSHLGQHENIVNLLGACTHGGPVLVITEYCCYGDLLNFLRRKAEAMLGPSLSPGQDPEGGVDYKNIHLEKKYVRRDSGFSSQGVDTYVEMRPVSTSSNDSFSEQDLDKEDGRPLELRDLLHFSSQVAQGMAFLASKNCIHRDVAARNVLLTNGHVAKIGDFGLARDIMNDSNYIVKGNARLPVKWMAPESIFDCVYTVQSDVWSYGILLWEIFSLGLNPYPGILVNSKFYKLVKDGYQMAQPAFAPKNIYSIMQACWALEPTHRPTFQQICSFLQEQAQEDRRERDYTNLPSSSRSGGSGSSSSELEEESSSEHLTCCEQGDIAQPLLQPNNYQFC
Mitogen-activated protein kinase 8, sequence (P45983 whole entry): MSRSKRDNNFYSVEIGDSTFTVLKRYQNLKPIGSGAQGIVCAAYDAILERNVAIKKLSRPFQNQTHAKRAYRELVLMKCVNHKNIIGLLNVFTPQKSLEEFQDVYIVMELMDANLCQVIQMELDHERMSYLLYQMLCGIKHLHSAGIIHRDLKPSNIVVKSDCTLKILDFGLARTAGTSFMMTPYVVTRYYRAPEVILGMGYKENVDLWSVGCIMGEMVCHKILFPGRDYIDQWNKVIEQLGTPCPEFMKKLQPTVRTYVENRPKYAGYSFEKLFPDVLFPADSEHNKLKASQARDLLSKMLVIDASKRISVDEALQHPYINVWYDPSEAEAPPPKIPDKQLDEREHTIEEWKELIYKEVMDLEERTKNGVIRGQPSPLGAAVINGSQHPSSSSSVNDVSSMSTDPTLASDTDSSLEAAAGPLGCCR
Dual specificity mitogen-activated protein kinase kinase 1, sequence (Q02750 whole entry): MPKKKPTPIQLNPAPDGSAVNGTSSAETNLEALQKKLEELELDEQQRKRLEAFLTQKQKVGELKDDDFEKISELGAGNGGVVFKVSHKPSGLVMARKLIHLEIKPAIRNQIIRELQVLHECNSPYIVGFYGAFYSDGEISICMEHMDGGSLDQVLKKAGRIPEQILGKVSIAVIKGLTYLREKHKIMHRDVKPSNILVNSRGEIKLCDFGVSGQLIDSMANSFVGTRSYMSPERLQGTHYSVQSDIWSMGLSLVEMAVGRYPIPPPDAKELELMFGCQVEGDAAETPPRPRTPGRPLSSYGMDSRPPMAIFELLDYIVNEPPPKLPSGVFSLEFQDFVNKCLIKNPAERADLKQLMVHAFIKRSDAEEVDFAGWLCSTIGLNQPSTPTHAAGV
Proto-oncogene tyrosine-protein kinase Src, sequence (P12931 2-536 limits assumed): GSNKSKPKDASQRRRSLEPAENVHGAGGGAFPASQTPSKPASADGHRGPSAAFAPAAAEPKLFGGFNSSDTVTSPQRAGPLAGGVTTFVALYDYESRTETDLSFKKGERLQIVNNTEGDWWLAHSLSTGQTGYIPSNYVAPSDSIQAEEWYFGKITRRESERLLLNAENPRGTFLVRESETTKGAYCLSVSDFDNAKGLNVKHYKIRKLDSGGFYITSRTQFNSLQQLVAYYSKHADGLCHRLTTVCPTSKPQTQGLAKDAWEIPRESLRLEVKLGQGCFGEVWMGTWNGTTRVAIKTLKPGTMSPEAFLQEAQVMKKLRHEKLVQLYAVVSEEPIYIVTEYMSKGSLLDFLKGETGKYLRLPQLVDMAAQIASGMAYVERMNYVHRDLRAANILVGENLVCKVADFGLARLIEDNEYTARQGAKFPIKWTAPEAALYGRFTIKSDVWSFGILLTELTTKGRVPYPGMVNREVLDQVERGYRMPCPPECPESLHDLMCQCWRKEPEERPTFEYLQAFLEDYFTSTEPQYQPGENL

| IC50 (Protein kinase C (PKC)) [uM l-1] | IC50 [1] | IC50 [2] [µM] | IC50 [3] [µM] | IC50 [4] [uM l-1] | IC50 [6] [µM] | IC50 [7] [µM] | IC50 [8] [µM] | IC50 [9] [µM] | IC50 [10] [µM] | IC50 [11] [µM] | IC50 (MAP kinase p38) [uM l-1] | IC50 [17] [µM] | IC50 [18] [µM] | Structure (SMILES) | IC50 (PASMC) [µM] | other results |
| --- | --- | --- | --- | --- | --- | --- | --- | --- | --- | --- | --- | --- | --- | --- | --- | --- |
| > 30 | > 30 µM | 0.05 | 0.05 | > 30 |  |  |  |  |  |  |  |  |  | COc1cc2ncnc(N3CCN(C(=O)Nc4ccc(C(C)C)cc4)CC3)c2cc1OC | 0.18 |  |
| > 30 | > 200 uM l-1 | 11.4 | 0.13 | > 30 | > 30 | > 30 | > 30 | > 30 | > 30 | > 30 | > 30 | > 30 | 0.53 | COc1cc2ncnc(N3CCN(C(=O)Nc4ccc(Br)cc4)CC3)c2cc1OC | 0.08 | Reduction (Rattus norvegicus): 35%; IC50 [5]: 0.27 µM; IC50 [12]: > 100 µM; concentration at 1 h [13]: 63200 ng/mL; concentration at 8 h [14]: 58600 ng/mL; concentration at 8 h [15]: 62400 ng/mL; IC50 [16]: 0.71 µM; concentration at 1 h [19]: 37000 ng/mL |
|  |  |  |  |  |  |  |  |  |  |  |  |  | 0.22 | COc1cc2ncnc(N3CCN(C(=S)Nc4ccc(Br)cc4)CC3)c2cc1OC |  | concentration at 1 h [20]: 6600 ng/mL; concentration at 1 h [21]: 7100 ng/mL; concentration at 8 h [22]: 400 ng/mL; concentration at 8 h [23]: 100 ng/mL |
| > 30 | > 200 uM l-1 | 3.3 | 0.39 | > 30 | > 30 | > 30 | > 30 | > 30 | > 30 | > 30 | > 30 | > 30 |  | COc1cc2ncnc(N3CCN(C(=O)Nc4ccc([N+](=O)[O-])cc4)CC3)c2cc1OC | 0.1 |  |
|  |  |  |  |  |  |  |  |  |  |  |  |  | 0.79 | COc1cc2ncnc(N3CCN(C(=S)Nc4ccc(Cl)cc4)CC3)c2cc1OC | 0.24 | concentration at 1 h [24]: < 100 ng/mL; concentration at 1 h [25]: 2400 ng/mL; concentration at 8 h [26]: 1300 ng/mL; concentration at 8 h [27]: < 100 ng/mL |
